Assay [1] has as its system HIV-1 virus particles. The assay can be described thus: Inactivation of luciferase-transducing HIV-1. The class given is cell-based. The settings on record: 1 mM, virus treated 1 h at 37°C, HEK293T cells, 48 h.
The subject of assay [2] is HIV-1 virus particles. The assay can be described thus: Inactivation of GFP-transducing HIV-1. Type of assay: cell-based. The settings on record: 1 mM, virus treated 1 h at 37°C, HEK293T cells, 48 h.
Another assay has as its system HIV-1. The settings on record: ref [21]–[3]; cited from earlier work.
Assay [3] concerns HIV-1 PrGag in immature virus particles. The assay can be described thus: Virus crosslink analysis, immature HIV-1 particles. Type of assay: biochemical. The settings on record: 1 mM compound, 1 h at 25°C.
The nature of assay [4]: Peptide crosslinking analysis. Type of assay: biochemical. The settings on record: 0.1 mM peptide, 1 mM compound, 2 h 25°C, reducing SDS-PAGE.
The target of the next assay is HIV-1 MA protein (Human immunodeficiency virus type 1 group M subtype B, UniProt P12493). The assay can be described thus: HIV-1 MA crosslinking, dimer/monomer immunoblot. The class given is biochemical. The settings on record: 30 µM MA, 50 µM compound. An outline of the steps: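 Purified HIV-1 MA at 30 µM in 25 mM sodium phosphate (pH 7.8) plus 50 mM NaCl, incubated 2 h at 25°C with or without 50 µM test compound. Dimer and monomer bands were then measured, and percentage MA crosslinking was derived from them.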
On the technique in general: Immunoblotting shows a protein as a band on a membrane.

The next assay deals with HIV-1 MA-RNA binding (Human immunodeficiency virus type 1 group M subtype B, UniProt P12493). The assay can be described thus: Fluorescence polarization. The settings on record: screen of 50,000 compounds.
Assay [5] has as its target soluble guanylate cyclase. The settings on record: read-out: IC50 concentrations; ref [8]–[9]; cited from earlier work.
A further assay concerns leukotriene synthesis. The settings on record: read-out: IC50 concentrations; ref [8]–[9]; cited from earlier work.

Take `c1ccc(SSc2ccccn2)nc1` [Aldrithiol-2, 2,2'-dipyridyldisulfide]: the “virus infectivity level after treatment (luciferase, in words)” value in the assay with HIV-1 virus particles [1] was “nearly mock-infection levels”. Besides, in the assay on HIV-1 virus particles [2], the “virus infection levels (GFP-positive cells, in words)” value is reported as “dramatically reduced virus infection levels”. Further, the “concentrations that inactivate HIV-1” value in the assay with HIV-1 was 300 to 1000 µM. As to `O=C1C=CC(=O)N1CCCCCCN1C(=O)C=CC1=O` [BMH, 1,6-bis-maleimidohexane, reference compound], the “HIV-1 PrGag dimer band” value in [3] is listed as “a dimer band was observed”. Also, in assay [4], the peptide dimer formation entry is recorded as “yielded dimers”.

Take `O=C1C=CC(=O)N1CCN1C(=O)C=CC1=O` [BMOE, bis-maleimidoethane]: the peptide dimer formation result in assay [4] is on record as “yielded dimers”. `O=C1C(Cl)=C(Cl)C(=O)c2ccccc21` [Compound 537, 2,3-dichloronaphthoquinone]: on HIV-1 MA protein, the “MA dimer formation (in words)” value is reported as “efficiently formed dimers”. Moreover, in assay [3], the “HIV-1 PrGag dimer band” value is recorded as “showed the HIV-1 PrGag dimer band”. The peptide dimer formation result in [4] was “yielded dimers”.

In the case of `O=C1C=CC(=O)c2cnccc21` [Compound 76882, 5,8-isoquinolinedione], the “MA dimer formation (in words)” value at HIV-1 MA protein is on record as “efficiently formed dimers”. Consider `O=C1C(Cl)=C(Cl)C(=O)c2ncccc21` [Compound 81047, 6,7-dichloro-5,8-quinolinedione], for which, on HIV-1 MA protein, the “MA dimer formation (in words)” value was “efficiently formed dimers”. Further, the “inhibition of MA-RNA binding in library screen (in words)” value at HIV-1 MA-RNA binding is on record as “potently inhibited MA-RNA binding”. Turning to `COC1=C(Cl)C(=O)c2ncccc2C1=O` [Compound 81048, 7-chloro-6-methoxy-5,8-quinolinedione], the “MA dimer formation (in words)” value on HIV-1 MA protein is on record as “significant levels of dimer formation”. Take `COC1=C(Br)C(=O)c2ncccc2C1=O` [Compound 102729, 7-bromo-6-methoxy-5,8-quinolinedione]: at HIV-1 MA protein, the “MA dimer formation (in words)” value is “significant levels of dimer formation”. In assay [3], the “HIV-1 PrGag dimer band” value is listed as “to lower extents”.

Regarding `O=C1C(Nc2ccccc2)=CC(=O)c2ncccc21` [LY83583, 6-anilino-5,8-quinolinequinone], the IC50 (in assay [5]; with leukotriene synthesis) was 1000 to 2000 nM each time.

The values are drawn from PMC5065790 (Bioorganic & medicinal chemistry, 2016).
